CHO-K1 Ca PAM: nonselective calcium activators in parental CHO-K1 cells, primary screen, counter-screen for M1 PAM project, cell-based, Fluo-8 calcium fluorescence, full deck, 1536-well. ATP EC20; 0% at ATP EC20, 100% at ATP max. activation, % at 3 µM. 360,000 compounds, 0.02% hits. AID 602247, 2012;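 active = activation above the run cutoff, the mean activation of all test compounds plus 3 SD, cut at about 40% in these data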;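 note: peak over basal fluorescence ratio in a 140 s read after ATP addition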
CHRM5 antagonist: human M5 muscarinic receptor antagonists, primary screen, CHO cells, Fluo-8 calcium fluorescence | CHO-hM5 cells, ACh EC80 | Muscarinic acetylcholine receptor M5 (Homo sapiens), P08912 | inhibition, % at 3 µM | 360,000 compounds, 0.59% hits;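 active = inhibition above a per-plate cutoff, the mean of that plate's test compounds plus 3 SD, cut at about 27% in these data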
Target sequence (P08912 whole entry, looked up): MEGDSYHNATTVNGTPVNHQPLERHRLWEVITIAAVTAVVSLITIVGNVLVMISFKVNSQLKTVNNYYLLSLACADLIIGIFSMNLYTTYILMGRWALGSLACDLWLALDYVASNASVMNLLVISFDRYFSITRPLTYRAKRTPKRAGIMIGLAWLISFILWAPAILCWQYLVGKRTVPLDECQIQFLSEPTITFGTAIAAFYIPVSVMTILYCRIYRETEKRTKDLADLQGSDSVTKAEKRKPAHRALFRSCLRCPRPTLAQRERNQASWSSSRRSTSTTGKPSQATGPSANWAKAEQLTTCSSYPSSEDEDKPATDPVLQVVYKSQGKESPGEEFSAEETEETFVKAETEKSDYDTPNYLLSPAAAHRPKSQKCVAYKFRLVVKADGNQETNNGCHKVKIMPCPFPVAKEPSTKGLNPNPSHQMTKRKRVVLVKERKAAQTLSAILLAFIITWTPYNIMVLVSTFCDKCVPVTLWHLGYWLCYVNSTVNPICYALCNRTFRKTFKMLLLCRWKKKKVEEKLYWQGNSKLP
CHO-K1 Ca ag: counter-screen for M1 agonists: effect in parental CHO-K1 cells | Fluo-8 calcium fluorescence; scaled to maximal ATP response, vehicle zero | activation, % at 3 µM | AID 602248, 2012 | 360,000 compounds, 0.48% hits; in the data active = activation above about 15%;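 note: untransfected CHO-K1 host cells lacking M1 receptor as counterscreen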
M5 PAM: human M5 muscarinic receptor positive allosteric modulators, primary screen, CHO-K1 cells, Fluo-8 calcium fluorescence | CHO-K1 hM5, ACh EC20 PAM; 0% = ACh EC20, 100% = ACh EC100 | activation, % at 3 µM | 360,000 compounds, 0.3% hits | AID 624038, 2012;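 active = activation above the run cutoff, the mean activation of all test compounds plus 3 SD, cut at about 18% in these data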
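Assay system: CHO-K1 hM5 cells / Incubation: Fluo-8 loading 80 min at 37 °C plus 30 min room temperature / Technique: Fluo-8 calcium dye fluorescence, kinetic read / Repeats: single replicate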
CHO-K1 Ca antag: counter-screen for M1 antagonists: effect in parental CHO-K1 cells; ATP-induced calcium, Fluo-8 fluorescence; AID 602250; inhibition, % at 3 µM; 360,000 compounds, 0.6% hits;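 active = inhibition above a per-plate cutoff, the plate's mean sample inhibition plus 3 SD, cut at about 24% in these data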
CHRM5 agonist: human M5 muscarinic receptor agonists, primary screen, CHO-K1 cells, Fluo-8 calcium fluorescence | activation, % at 3 µM | 360,000 compounds, 0.19% hits | AID 624037, 2012 | CHO-K1 hM5 cells; 0% DMSO wells, 100% maximal acetylcholine response;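 active = activation above the run's mean over test compounds plus 3 SD, cut at about 23% in these data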;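 note: signal is peak over basal fluorescence ratio across the kinetic read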
Hits are given with their value; - = inactive; . = no result given. Only some compounds are listed: those with a hit (about 1.7% of all), similar ones and a draw of the others.

SMILES | CHO-K1 Ca PAM | CHRM5 antagonist | CHO-K1 Ca ag | M5 PAM | CHO-K1 Ca antag | CHRM5 agonist
Nc1ccn([C@@H]2O[C@H](CNCc3cc(Cl)ccc3OCc3ccc(Cl)cc3)[C@@H](O)[C@H]2O)c(=O)n1 | - | - | - | - | - | -
O=C(NC1CCCC1)C(c1ccsc1)N(C(=O)Cc1cccs1)c1ccc(F)cc1 (stereo unspecified) | - | - | - | - | - | -
CC1CCc2c(sc3nc(CN4CCOCC4)nc(N4CCc5ccccc5C4)c23)C1 (stereo unspecified) | - | - | - | - | - | -
C=CCN1C(=O)/C(=C/c2ccc(OC(C)=O)c(OCC)c2[N+](=O)[O-])SC1=S | - | - | - | - | 25.0 | -
CN(Cc1ccc2ccccc2c1)C(=O)c1ccc(C(F)(F)F)cc1 | - | 27 | - | - | - | -
CN(C)/C=C/C1=CC(=O)CC(C)(C)C1 | - | - | - | - | 24 | -
CCOC(=O)C1(Cc2ccc(OC)cc2)CCN(S(C)(=O)=O)CC1 | - | - | - | - | - | -
Nc1nc2ccccc2n1S(=O)(=O)c1ccc([N+](=O)[O-])cc1 | - | - | - | - | - | -
COc1ccccc1CNc1nc(NCc2ccc(C)cc2C)c2sccc2n1 | - | - | - | - | - | -
COc1ccc(CN2CCNC(=O)C2CC(=O)NCCCn2nnc3ccccc32)cc1C (stereo unspecified) | - | - | - | - | - | -
Cc1ccc(C(=O)N2CCSC2=S)cc1 | - | - | - | - | 26 | -
Cc1ccc(S(=O)(=O)n2c(N)nc3ccccc32)cc1 | - | 76 | - | - | - | -
Nc1cccnc1-n1nc(C(F)(F)F)cc1C(F)(F)F | - | - | - | - | - | -
Cc1ccc(S(=O)(=O)NC(=O)C2(C)CCN2C(=O)C2CCCCC2)nc1 (stereo unspecified) | - | - | - | - | 28 | -
CC(=O)Oc1ccc(C(=O)Nc2cccc(-c3nnc(-c4ccco4)o3)c2)cc1 | - | - | 23.7 | - | - | -
CCCCNC(=O)CN1CCN(Cc2ccc3cc(OC)ccc3c2)CC1 | - | - | - | - | - | -
COCCn1c(=O)[nH]c2cc(C(=O)NC(C)C)ccc2c1=O | - | - | - | 24 | - | -
C/C(=N/NC(=O)c1cccs1)c1ccc(N2CCOCC2)cc1 | - | - | - | - | 25 | -
CC1CCN(c2ccccc2NC(=O)c2ccc(C#N)cc2F)CC1 | - | - | - | - | - | -
CC(C)CC(=O)NC(Nc1ccc([N+](=O)[O-])cc1)C(Cl)(Cl)Cl (stereo unspecified) | - | - | 16.4 | - | - | -
Cn1c(=O)oc2cc(S(=O)(=O)NC3CCCCCCC3)ccc21 | - | - | - | - | - | -
O=C(COc1ccc(S(=O)(=O)N2CCCC2)cc1Cl)N1CCN(c2ccccc2)CC1 | - | - | - | - | - | -
Cc1cc(O)c(C(=O)/C=C/c2ccccc2Br)c(=O)o1 | - | - | 18.3 | - | - | -
O=C(Nc1ncccc1O)c1cccc(S(=O)(=O)N2CCCC2)c1 | - | - | - | - | 26 | -
CSc1nc2c(c(=O)[nH]1)C(c1ccc(Br)cc1)CC(=O)N2 (stereo unspecified) | - | - | 16 | - | - | -
SMILES | CHO-K1 Ca PAM | CHRM5 antagonist | CHO-K1 Ca ag | M5 PAM | CHO-K1 Ca antag | CHRM5 agonist
Cc1ccc(-c2nc3cccnc3o2)cc1NC(=O)COc1ccc(C(C)(C)C)cc1 | - | 27.3 | - | - | - | -
N#CCOC(=O)C1c2ccccc2Oc2ccccc21 | - | - | - | - | - | -
CCCCN1C(=O)C(CC(=O)NC2CCCC2)CC(C(=O)N(CC)CC)=C1C (stereo unspecified) | - | - | - | - | 26 | -
CCN1CCN(C(=O)CN2C(=O)c3cccc4cccc2c34)CC1 | - | - | - | - | - | -
COC(=O)c1ccc(N2CCN(S(=O)(=O)c3ccc4ccccc4c3)CC2)c([N+](=O)[O-])c1 | - | - | - | - | 28 | -
CCCCn1c(SCC(=O)NC2CC2)nc2ccccc2c1=O | - | - | - | - | - | -
O=C(CCNS(=O)(=O)c1cccc(C(F)(F)F)c1)NCc1ccco1 | - | - | - | - | - | -
CN(C)c1ccc(C(=O)N/N=C/c2ccccn2)cc1 | - | - | - | - | - | -
Cc1cc(SCC(=O)N2c3ccccc3NC(=O)CC2C)nc2ccccc12 (stereo unspecified) | - | - | - | - | - | -
Cc1ccc(NC(=O)COC(=O)c2ccc([N+](=O)[O-])o2)cc1S(=O)(=O)N1CCCCCC1 | - | - | - | - | - | -
COC(=O)c1ccc(NC(=O)C2CC3CCC2C3)cc1 (stereo unspecified) | - | - | - | - | - | -
O=c1c2cnn(-c3ccc(F)cc3)c2ncn1Cc1cccnc1 | - | - | - | 29 | - | -
COc1ccc(-n2nnnc2C(c2cccs2)N2CCN(C/C=C/c3ccccc3)CC2)cc1 (stereo unspecified) | - | 47 | - | - | - | -
Cc1c(C(=O)NCCC2=CCCCC2)oc2ccc(S(=O)(=O)N3CCOCC3)cc12 | - | 27.8 | - | - | - | -
COc1ccccc1CNc1nc(NCc2ccccc2F)c2sccc2n1 | - | - | 16.5 | - | 27.7 | -
Cc1cccc(OCCn2cc(/C=N/NC(=O)c3ccncc3)c3ccccc32)c1 | - | - | - | - | - | -
CC(=O)Nc1ccc(NC(=O)COc2cccc3c2OC(C)(C)C3)cc1 | - | - | - | - | - | -
COc1ccccc1C(=O)NNS(=O)(=O)c1ccc(F)cc1 | - | - | - | - | - | -
CC(C)C(=O)N1CCN(c2ccccc2NC(=O)c2ccc(C#N)cc2F)CC1 | - | - | 22 | - | - | -
O=C(NC1CCCC1)c1ccc2c(c1)N(Cc1ccccc1)CCS2 | - | - | - | 18.4 | - | -
CN(C)c1ccc(/C=C/C(=O)c2c(O)c3ccccc3oc2=O)cc1 | - | - | 31.8 | - | - | 25.6
Cc1ccc(C2=CC(=O)CC(C)(C)C2)cc1 | - | - | - | - | - | -
Cc1ccc(C(=O)Nc2cccc3[nH]c(C(F)(F)F)nc23)cc1 | - | - | 16.7 | - | - | -
Cc1cc(C)cc(N(CCC(=O)O)S(=O)(=O)c2ccc(Cl)cc2)c1 | - | - | - | - | - | -
O=C(Nc1nccs1)c1ncc(Cl)c(Cl)c1Cl | - | 29.9 | - | - | - | -
CNC(=O)NC(=O)C(C)OC(=O)c1c(C)noc1C (stereo unspecified) | - | - | - | - | - | -
COc1cc(-c2nc3ccccn3c2/N=C/c2ccccc2)ccc1O | - | - | - | - | - | 51
CCN=C(NCC)SC1CC(=O)N(c2cccc(OCC)c2)C1=O (stereo unspecified) | - | 28 | - | - | 30 | -
